Source: ChEMBL document CHEMBL1131182, “Anti-AIDS agents. 34. Synthesis and structure-activity relationships of betulin derivatives as anti-HIV agents” (J Med Chem, 1998)

Legend:
[1] = Therapeutic Index is the […] of the IC50 to that of EC50; type: cell-based; settings: human, H9 cells; read-out: TI
H9 [2] = test: Anti-HIV activity against acutely infected H9 lymphocytes. Activity expressed as concentration of compound toxic to 50% of mock-infected H9 cells.; type: functional, cell-based; settings: Homo sapiens
Summary of the method: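 Uninfected H9 cells were exposed to DMSO-dissolved samples (screen 100, 20, 4, 0.8 µg/mL final) for 4 days at 37 °C, 5% CO2. Remaining cells were counted with a counter against medium-only controls. IC50 is the concentration toxic to 50% of mock-infected cells; at least two experiments averaged.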

H9 [3] = test: Anti-HIV activity against acutely infected H9 lymphocytes. Activity expressed as concentration of compound able to suppress HIV replication by 50%.; type: functional, cell-based; settings: Homo sapiens
Summary of the method: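 H9 cells (RPMI 1640, 10% FCS, L-glutamine, 37 °C, 5% CO2, log phase) infected 1 h with HIV-1 IIIB at MOI 0.1-0.01, washed and plated at 4 × 10^5 cells/mL with DMSO-dissolved samples (screen 100, 20, 4, 0.8 µg/mL final, further dilutions for actives). After 4 days, supernatant p24 was measured by antigen-capture ELISA against a standard curve. EC50 is 50% suppression of replication; at least two experiments averaged.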

Structure (SMILES) | selectivity ratio [1] | IC50 (H9 [2]) [µM] | EC50 (H9 [3]) [µM]
C=C(C)[C@@H]1CC[C@]2(C(=O)O)CC[C@]3(C)[C@H](CC[C@@H]4[C@@]5(C)CC[C@H](OC(=O)CC(C)(C)C(=O)O)C(C)(C)[C@@H]5CC[C@]43C)[C@@H]12 [BEVIRIMAT] | > 20000 | > 7 | < 0.00035
C=C(C)[C@@H]1CC[C@]2(COC(=O)CCCC(=O)O)CC[C@]3(C)[C@H](CC[C@@H]4[C@@]5(C)CC[C@H](OC(=O)CCCC(=O)O)C(C)(C)[C@@H]5CC[C@]43C)[C@@H]12 | 6.8 | 25.8 | 3.8
C=C(C)[C@@H]1CC[C@]2(COC(=O)CC(C)(C)CC(=O)O)CC[C@]3(C)[C@H](CC[C@@H]4[C@@]5(C)CC[C@H](OC(=O)CC(C)(C)CC(=O)O)C(C)(C)[C@@H]5CC[C@]43C)[C@@H]12 | 21500 | – | –
C=C(C)[C@@H]1CC[C@]2(COC(=O)CC3(CC(=O)O)CCCC3)CC[C@]3(C)[C@H](CC[C@@H]4[C@@]5(C)CC[C@H](OC(=O)CC6(CC(=O)O)CCCC6)C(C)(C)[C@@H]5CC[C@]43C)[C@@H]12 | 267 | – | –
C=C(C)[C@@H]1CC[C@]2(CO)CC[C@]3(C)[C@H](CC[C@@H]4[C@@]5(C)CC[C@H](O)C(C)(C)[C@@H]5CC[C@]43C)[C@@H]12 [BETULIN] | 1.9 | – | –
C=C(C)[C@@H]1CC[C@]2(COC(=O)CC3(CC(=O)O)CCCC3)CC[C@]3(C)[C@H](CC[C@@H]4[C@@]5(C)CC[C@H](O)C(C)(C)[C@@H]5CC[C@]43C)[C@@H]12 | 6.1 | 13.3 | 2.1
C=C(C)[C@@H]1CC[C@]2(/C=N/OC(=O)CC(C)(C)CC(=O)O)CC[C@]3(C)[C@H](CC[C@@H]4[C@@]5(C)CC/C(=N\OC(=O)CC(C)(C)CC(=O)O)C(C)(C)[C@@H]5CC[C@]43C)[C@@H]12 | 3.4 | 15.4 | 4.57
C=C(C)[C@@H]1CC[C@]2(COC(=O)CC3(CC(=O)O)CCCC3)CC[C@]3(C)[C@H](CC[C@@H]4[C@@]5(C)CC=CC(C)(C)[C@@H]5CC[C@]43C)[C@@H]12 | 4.3 | 36.2 | 8.5
CC(C)[C@@H]1CC[C@]2(COC(=O)CC(C)(C)CC(=O)O)CC[C@]3(C)[C@H](CC[C@@H]4[C@@]5(C)CC[C@H](OC(=O)CC(C)(C)CC(=O)O)C(C)(C)[C@@H]5CC[C@]43C)[C@@H]12 | 2250 | – | –
C=C(C)[C@@H]1CC[C@]2(/C=N/O)CC[C@]3(C)[C@H](CC[C@@H]4[C@@]5(C)CC/C(=N\O)C(C)(C)[C@@H]5CC[C@]43C)[C@@H]12 [BETULIN-3,28-DIOXIME] | 5.1 | 5.47 | 1.07
C=C(C)[C@@H]1CC[C@]2(CO)CC[C@]3(C)[C@H](CC[C@@H]4[C@@]5(C)CC=CC(C)(C)[C@@H]5CC[C@]43C)[C@@H]12 | 2.7 | – | –
C=C(COC(=O)CC(C)(C)CC(=O)O)[C@@H]1CC[C@]2(COC(=O)CC(C)(C)CC(=O)O)CC[C@]3(C)[C@H](CC[C@@H]4[C@@]5(C)CC[C@H](OC(=O)CC(C)(C)CC(=O)O)C(C)(C)[C@@H]5CC[C@]43C)[C@@H]12 | 389 | 17.5 | 0.045
C=C(C)[C@@H]1CC[C@]2(COC(=O)CCC(=O)O)CC[C@]3(C)[C@H](CC[C@@H]4[C@@]5(C)CC[C@H](OC(=O)CCC(=O)O)C(C)(C)[C@@H]5CC[C@]43C)[C@@H]12 | 9.3 | 35.3 | 3.8
C=C(C)[C@@H]1CC[C@]2(COC(=O)CC3(CC(=O)O)CCCC3)CC[C@]3(C)[C@H](CC[C@@H]4[C@@]5(C)CCC(=O)C(C)(C)[C@@H]5CC[C@]43C)[C@@H]12 | 3 | 12.8 | 4.3
C=C(C)[C@@H]1CC[C@]2(COC(=O)CC(C)(C)CC(=O)O)CC[C@]3(C)[C@H](CC[C@@H]4[C@@]5(C)CC[C@H](O)C(C)(C)[C@@H]5CC[C@]43C)[C@@H]12 | 7.8 | – | –
CCC(C)(CC(=O)O)CC(=O)OC[C@]12CC[C@@H](C(C)C)[C@@H]1[C@H]1CC[C@@H]3[C@@]4(C)CC[C@H](OC(=O)CC(C)(CC)CC(=O)O)C(C)(C)[C@@H]4CC[C@@]3(C)[C@]1(C)CC2 (stereo not given in full) | 248 | – | –
C=C(C)[C@@H]1CC[C@]2(C=O)CC[C@]3(C)[C@H](CC[C@@H]4[C@@]5(C)CCC(=O)C(C)(C)[C@@H]5CC[C@]43C)[C@@H]12 [BETULONAL] | 1.1 | 49 | 45.6
CC(C)[C@@H]1CC[C@]2(COC(=O)CC3(CC(=O)O)CCCC3)CC[C@]3(C)[C@H](CC[C@@H]4[C@@]5(C)CC[C@H](OC(=O)CC6(CC(=O)O)CCCC6)C(C)(C)[C@@H]5CC[C@]43C)[C@@H]12 | 37 | – | –
C=C(C)[C@@H]1CC[C@]2(CNC(=O)CC(C)(C)CC(=O)O)CC[C@]3(C)[C@H](CC[C@@H]4[C@@]5(C)CC[C@H](NC(=O)CC(C)(C)CC(=O)O)C(C)(C)[C@@H]5CC[C@]43C)[C@@H]12 | 36.6 | 20.6 | 0.57
C=C(C)[C@@H]1CC[C@]2(COC(=O)C34CC5CC(CC(C5)C3)C4)CC[C@]3(C)[C@H](CC[C@@H]4[C@@]5(C)CC[C@H](OC(=O)CC(C)(C)CC(=O)O)C(C)(C)[C@@H]5CC[C@]43C)[C@@H]12 | > 44.8 | > 134 | 2.98
CC(C)[C@@H]1CC[C@]2(COC(=O)CCCC(=O)O)CC[C@]3(C)[C@H](CC[C@@H]4[C@@]5(C)CC[C@H](OC(=O)CCCC(=O)O)C(C)(C)[C@@H]5CC[C@]43C)[C@@H]12 | 17 | 26.3 | 1.6
C=C(C)[C@@H]1CC[C@]2(COC(=O)CC(C)(C)CC(=O)O)CC[C@]3(C)[C@H](CC[C@@H]4[C@@]5(C)CC[C@@H](OC(=O)CC(C)(C)CC(=O)O)C(C)(C)[C@@H]5CC[C@]43C)[C@@H]12 | < 2.4 | 33.6 | > 13.8
C=C(C)[C@@H]1CC[C@]2(COC(=O)CC(C)(C)CC(=O)O)CC[C@]3(C)[C@H](CC[C@@H]4[C@@]5(C)CCC(=O)C(C)(C)[C@@H]5CC[C@]43C)[C@@H]12 | 2.9 | – | –
C=C(C)[C@@H]1CC[C@]2(COC(=O)CC(C)(C)CC(=O)O)CC[C@]3(C)[C@H](CC[C@@H]4[C@@]5(C)CC=CC(C)(C)[C@@H]5CC[C@]43C)[C@@H]12 | 5.2 | – | –
C=C(C)[C@@H]1CC[C@]2(C(=O)O)CC[C@]3(C)[C@H](CC[C@@H]4[C@@]5(C)CC[C@H](OC(=O)C(C)(C)CC(=O)O)C(C)(C)[C@@H]5CC[C@]43C)[C@@H]12 | 5.9 | – | –
C=C(C)[C@@H]1CC[C@]2(C(=O)O)CC[C@]3(C)[C@H](CC[C@@H]4[C@@]5(C)CC[C@H](OC(=O)COCC(=O)O)C(C)(C)[C@@H]5CC[C@]43C)[C@@H]12 | 1170 | – | –
C=C(C)[C@@H]1CC[C@]2(COC(=O)CC(C)(CC)CC(=O)O)CC[C@]3(C)[C@H](CC[C@@H]4[C@@]5(C)CC[C@H](OC(=O)CC(C)(CC)CC(=O)O)C(C)(C)[C@@H]5CC[C@]43C)[C@@H]12 (stereo not given in full) | 3480 | – | –
